Test results taken from ChEMBL document CHEMBL5329221, “A covalent fragment-based strategy targeting a novel cysteine to inhibit activity of mutant EGFR kinase” (RSC Med Chem, 2023).
pIC50: −log10 of the molar value. Calls of active or inactive are those of the source. No cut-off for these calls is given here.

Experiments:
[1] = test system: Epidermal growth factor receptor (Homo sapiens), P00533 [T790M,L858R,E865A,E866A,K867A]; test: Binding affinity to N-terminal His6-tagged human EGFR T790M/L858R/E865A/E866A/K867A mutant expressed in Sf9 cells at pH 7.4 assessed as covalent adduct formation incubated for 1 hrs by TOF-MS analysis
[2] = test system: Epidermal growth factor receptor (Homo sapiens), P00533 [T790M,L858R,C797S,E865A,E866A,K867A]; test: Binding affinity to N-terminal His6-tagged human EGFR T790M/L858R/C797S/E865A/E866A/K867A mutant expressed in Sf9 cells at pH 7.4 assessed as covalent adduct formation incubated for 1 hrs by TOF-MS analysis
[3] = test system: Epidermal growth factor receptor (Homo sapiens), P00533 [T790M,L858R,E865A,E866A,K867A]; test: Binding affinity to N-terminal His6-tagged human EGFR T790M/L858R/E865A/E866A/K867A mutant expressed in Sf9 cells at pH 7.4 assessed as covalent adduct formation preincubated with nazartinib followed by compound addition and measured after 1 hrs by TOF-MS analysis
[4] = test system: Epidermal growth factor receptor (Homo sapiens), P00533 [L858R,T790M,C797S]; test: Inhibition of N-terminal His6-tagged human EGFR L858R/T790M/C797S mutant expressed in Sf9 cells assessed as decrease in substrate phosphorylation using Ulight-JAK1 peptide as substrate at 500 uMincubated for 1.5 hrs in presence of ATP by TR-FRET based LANCE Ultra kinase assay
[5] = target: Epidermal growth factor receptor (Homo sapiens) (UniProt P00533); test: Binding affinity to N-terminal twin Strep-tagged human wild type EGFR (694 to 1022 residues) expressed in Sf9 cells at pH 7.4 assessed as covalent adduct formation preincubated with maleimide followed by compound addition and measured after 1 hrs by TOF-MS analysis
[6] = test system: Epidermal growth factor receptor (Homo sapiens), P00533 [T790M,L858R,C797S,E865A,E866A,K867A]; test: Binding affinity to N-terminal His6-tagged human EGFR T790M/L858R/C797S/E865A/E866A/K867A mutant expressed in Sf9 cells at pH 7.4 incubated for 1 hrs by TOF-MS analysis
[7] = target: Epidermal growth factor receptor (Homo sapiens, UniProt P00533, C797S/L858R/T790M); test: Inhibition of N-terminal His6-tagged human EGFR L858R/T790M/C797S mutant expressed in Sf9 cells assessed as decrease in substrate phosphorylation using Ulight-JAK1 peptide as substrate incubated for 1.5 hrs in presence of ATP by TR-FRET based LANCE Ultra kinase assay
How it was run: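 LANCE Ultra TR-FRET assay with 0.25 nM EGFR_TM, 1 µM ATP, 50 nM ULight-JAK1 peptide, 50 mM HEPES pH 7.5, 10 mM MgCl2, 5 mM MnCl2, 1 mM DTT, 0.015% Brij35, 5% DMSO, 1.5 h at 23°C. EDTA stop, Eu-anti-pTyr PT66, 1 h. Signal is the 665/620 nm ratio, normalised to no-protein controls. IC50 from a four-parameter fit, otherwise % inhibition at the top concentration.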

Activity [1]	Activity [2]	Activity [3]	inhibition [4] [%]	Activity [5]	Activity [6]	pIC50 [7]	SMILES
Active	Active	inactive	52.3	inactive	Active	< 3.30	C=CC(=O)Nc1ccccn1
–	–	–	–	–	–	4.49	C=CC(=O)Nc1cc(-c2ccccc2)ccn1
Active	Active	–	–	–	–	–	C=CC(=O)Nc1cccc2c1ncn2C
Active	Active	–	–	–	–	–	C=CC(=O)Nc1cccc(NC(C)=O)n1
Active	Active	–	–	–	–	–	C=CC(=O)Nc1cccc(O)c1
Active	Active	inactive	–	inactive	Active	–	C=CC(=O)Nc1cc2ccccn2n1

The next lines start with the compound.

SMILES	Activity [1]	Activity [2]	Activity [3]	inhibition [4] [%]	Activity [5]	Activity [6]	pIC50 [7]
C=CC(=O)Nc1ccc[nH]c1=O	Active	Active	–	–	–	–	–
C=CC(=O)Nc1cc(-c2cn(C)c3ccccc23)ccn1	–	–	–	–	–	–	5.05
C=CC(=O)Nc1ccc2cccnc2c1	Active	Active	inactive	–	inactive	Active	–
C=CC(=O)Nc1cc(N(C)C)n2nc(C)cc2n1	Active	Active	–	–	–	–	–
C=CC(=O)Nc1cccc(C(C)=O)c1	Active	Active	–	–	–	–	–
C=CC(=O)Nc1ccc2c(C)n(C)nc2c1	Active	Active	–	–	–	–	–
